{
  "source": "ChEMBL document CHEMBL1136847",
  "about": "“Syntheses and potential anti-prostate cancer activities of ionone-based chalcones” (Bioorg Med Chem Lett, 2009)",
  "system": "T1, Androgen receptor (Homo sapiens), P10275 [H875Y]",
  "T1 sequence (whole entry)": "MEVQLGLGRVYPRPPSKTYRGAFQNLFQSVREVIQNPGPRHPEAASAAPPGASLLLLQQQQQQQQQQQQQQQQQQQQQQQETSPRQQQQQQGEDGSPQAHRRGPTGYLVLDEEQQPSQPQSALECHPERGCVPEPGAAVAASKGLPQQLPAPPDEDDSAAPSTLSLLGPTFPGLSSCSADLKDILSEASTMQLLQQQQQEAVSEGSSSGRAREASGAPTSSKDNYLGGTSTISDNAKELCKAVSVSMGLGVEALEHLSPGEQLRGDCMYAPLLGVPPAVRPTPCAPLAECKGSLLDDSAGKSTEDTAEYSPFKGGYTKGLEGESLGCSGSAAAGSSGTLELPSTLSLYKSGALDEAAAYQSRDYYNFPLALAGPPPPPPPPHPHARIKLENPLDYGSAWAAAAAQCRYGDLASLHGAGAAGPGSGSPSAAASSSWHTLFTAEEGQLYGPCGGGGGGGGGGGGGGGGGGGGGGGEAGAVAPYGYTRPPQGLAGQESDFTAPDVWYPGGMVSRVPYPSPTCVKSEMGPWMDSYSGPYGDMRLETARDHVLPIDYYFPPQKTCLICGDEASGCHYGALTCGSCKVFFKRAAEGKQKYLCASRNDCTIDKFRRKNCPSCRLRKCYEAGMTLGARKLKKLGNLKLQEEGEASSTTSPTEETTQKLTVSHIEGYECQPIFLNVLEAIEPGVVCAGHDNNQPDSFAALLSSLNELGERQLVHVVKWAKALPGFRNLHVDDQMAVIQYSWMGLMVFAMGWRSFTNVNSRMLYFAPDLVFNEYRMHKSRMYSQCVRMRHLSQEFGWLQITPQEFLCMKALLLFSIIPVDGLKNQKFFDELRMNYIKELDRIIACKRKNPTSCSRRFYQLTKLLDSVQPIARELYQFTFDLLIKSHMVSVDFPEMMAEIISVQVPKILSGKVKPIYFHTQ",
  "experiment": "Antagonist activity at androgen receptor H874Y mutant in human PC3 cells transiently transfected with pCMV-MMTV-Luc assessed as suppression of DHT-induced receptor transactivation",
  "assay_type": "functional, cell-based",
  "conditions": "PC-3",
  "summary_of_the_method": "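PC-3 cells seeded 24 h before co-transfection with MMTV-luciferase reporter (100 ng), the wild-type, T877A, W741C or H874Y AR plasmid (10 ng) and Renilla null luciferase (10 ng) using Lipofectamine 2000. Medium switched after 5 h to phenol red-free RPMI 1640 with 10% charcoal-stripped FBS. After 16 h, 0.1 nM DHT ± compound (0.1, 1.0 µM) for 24 h. Dual-luciferase read-out, Renilla-standardized, normalized to DHT alone (100%).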",
  "data": [
    {"smiles": "CC1=C(/C=C/C(=O)/C=C/c2cccc(C(F)(F)F)c2)C(C)(C)CCC1O", "note": "(stereo unspecified)", "values": [
      {"measurement": "Activity", "value": "Dose-dependent effect"}
    ]}
  ]
}
